Reference: article PMC3220529 (The Journal of Biological Chemistry, 2011)
Entries after “also recorded” stand apart in the source; their conditions may differ. Each block holds one molecule with its values, some of them ahead of it.

Tests used:
[1] = molecular target: S100A10-annexin A2 hybrid protein (A10A2) dimer (Oryctolagus cuniculus, UniProt Q6SQH4, C83S); assay: NMR titration; assay type: binding, rabbit; settings: pH 7.0
[2] = test system: S100A10; assay type: binding, rabbit; settings: absence of annexin A2 peptide; data not shown
[3] = molecular target: T1, A10A2 hybrid protein (dimer) (Oryctolagus cuniculus, UniProt Q6SQH4, C83S); assay: Fluorescence titration of acrylodan-labeled A10A2 with AHNAK5; assay type: binding, rabbit; settings: shifted from near 495 nm; intensity decreased; pH 7.4
Outline: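 Rabbit S100A10(C82S)–annexin A2 hybrid was made as a GST fusion in E. coli, cleaved with PreScission, and labelled with acrylodan. 167 nM labelled protein in 20 mM Tris-HCl, 120 mM NaCl, 1 mM DTT, pH 7.4, was stirred at room temperature. Peptide was added stepwise with 2 min stirring each. Excitation 375 nm, emission 400–600 nm, ΔF at 500 nm. Duplicate titrations were globally fit 1:1 for Kd.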

[4] = test system: S100A10; assay: Fluorescence titration of acrylodan-labeled S100A10 with AHNAK5; assay type: binding, rabbit; settings: absence of annexin A2 peptide
[5] = molecular target: T1, A10A2 hybrid protein (dimer); assay: Isothermal titration calorimetry of AHNAK5 into A10A2; assay type: binding, rabbit
[6] = test system: A10A2; assay: Peptide array of AHNAK C terminus probed with Alexa Fluor 680-A10A2; assay type: binding, rabbit; settings: 18-residue peptides shifted by 3 residues, Alexa-A10A2 0.2 μM, 2 h, 700 nm
Outline: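 330 spots of 18-residue AHNAK peptides (residues 4884–5890, 3-residue offset) were Fmoc-synthesized on […]. Membranes were methanol-hydrated, washed in TBS + 0.05% Tween, and blocked 1 h with skim milk. A10A2 is a rabbit S100A10(C82S)–annexin A2 hybrid made in E. coli.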

[7] = molecular target: S100A10-annexin A2 (Oryctolagus cuniculus, UniProt Q6SQH4, C83S); assay: Overall binding of AHNAK5 to S100A10-annexin A2; design: species or system rabbit; settings: S100A10 without annexin A2 peptide; discussion statement
[8] = molecular target: S100A10^C82S (rabbit S100A10 with Cys82 changed to Ser) (rabbit); assay: native MS
[9] = molecular target: S100A10^C82S-annexin A2 hybrid protein (A10A2) (rabbit | not stated); assay: native MS
[10] = molecular target: non-covalent complex of S100A10 (C82S) dimer with two annexin A2 peptides (residues 1-15) (rabbit | not stated); assay: native MS
[11] = molecular target: S100A10^C82S-annexin A2 hybrid protein (A10A2) (rabbit | not stated); assay: NMR titration
[12] = molecular target: S100A10^C82S-annexin A2 hybrid protein (A10A2) (rabbit | not stated); assay: ITC
[13] = molecular target: acrylodan-labeled A10A2 hybrid protein (rabbit | not stated); assay: other fluorescence titration

Molecule: Ac-GKVTFPKMKIPKFTFSGREL-NH2 [AHNAK5]
exchange regime / peak doubling on AHNAK5 binding, A10A2 ([1]; 1H-15N HSQC, 0.5 mM A10A2 (protomer), 0.25 mM AHNAK5, 35 °C): disappearance of peaks from S100A10 and the appearance of new resonances on the slow exchange time scale; also recorded: resonances from the annexin A2 portion of A10A2 also exhibited peak doubling | stoichiometry AHNAK5 : A10A2 dimer, NMR ([1]; inflection point of peak intensity changes, 35 °C): one AHNAK5 peptide to one A10A2 dimer | interaction with S100A10 without annexin A2, NMR [2]: did not show an interaction between S100A10 and AHNAK5; also recorded: no evidence for interaction of AHNAK5 with S100A10 in the absence of annexin A2 | precipitation during titration of S100A10 with AHNAK5 [2]: prone to precipitation | acrylodan-A10A2 fluorescence maximum upon addition of AHNAK5 [3]: 500 nm | interaction with S100A10, fluorescence [4]: little wavelength shift, suggestive of a poor interaction | entropy change ([5]; ITC): positive entropy change | ΔH (binding enthalpy) ([5]; ITC, 35 °C, pH 7.2): -10 ± 0.096 kcal/mol | ΔS (entropy change) ([5]; ITC, 35 °C, pH 7.2): 0.00201 kcal/mol | n (binding sites), ITC ([5]; single binding site fit, 35 °C, pH 7.2): 1.02 | A10A2 binding in peptide array (intensity, words) [6]: strong interaction with A10A2 | interaction in experiments lacking annexin A2 peptide (summary) [7]: little or no observable interaction

Molecule: S100A10^C82S (rabbit S100A10 with Cys82 changed to Ser) (natural protein)
stoichiometry N [8]: 2

Molecule: S100A10^C82S-annexin A2 hybrid protein (A10A2)
stoichiometry N [9]: 2

Molecule: sequence b: AHNAK array region Asp4959–Pro4994; most intense spot 4968–4985 (DSPDINIEGPDVKIPKFKKPKFGFGAKSPKADIKSP)
A10A2 binding in peptide array (intensity, words) [6]: best interaction with A10A2; also recorded: most intense binding at any one spot

Molecule: sequence c: AHNAK array region Pro5220–Ile5243 (PDVDLQGPEAKIKFPKFSMPKIGI)
A10A2 binding in peptide array (intensity, words) [6]: best interaction with A10A2

Molecule: sequence e: AHNAK array region Gly5652–Gly5675; most intense spot 5652–5669 (GSGKVTFPKMKIPKFTFSGRELVG)
A10A2 binding in peptide array (intensity, words) [6]: best interaction with A10A2; also recorded: most intense binding at any one spot

Molecule: sequence f: AHNAK array region Ser5703–Thr5729 (SEVKLKKSKIKMPKFNFSKPKGKGGVT)
A10A2 binding in peptide array (intensity, words) [6]: best interaction with A10A2

Molecule: sequence h: AHNAK array region Leu5808–Glu5837 (LEGGKVKGKHGKLKFGTFGGLGSKSKGHYE)
A10A2 binding in peptide array (intensity, words) [6]: best interaction with A10A2

Molecule: Ac-STVHEILSKLSLEGD-NH2 [annexin A2 peptide (residues 1-15)]
stoichiometry N (annexin A2 peptides per S100A10 dimer) [8]: 2

Now from value to molecule:

A10A2 binding in peptide array (intensity, words) [6]: best interaction with A10A2
Molecule: sequence a: AHNAK array region Thr4917–Gly4940 (overlapping 18-residue peptides) (TAPDVDLHLKAPKIGFSGPKLEGG)

A10A2 binding in peptide array (intensity, words) [6]: best interaction with A10A2
Molecule: sequence d: AHNAK array region Asn5607–Ile5633 (NLDTSKFAGGLHFSGPKVEGGVKGGQI)

A10A2 binding in peptide array (intensity, words) [6]: best interaction with A10A2
Molecule: sequence g: AHNAK array region Ala5757–Ser5780 (AEAEASSPKGKFSLFKSKKPRHRS)

stoichiometry N (AHNAK5 per A10A2 dimer) [9]: 1 | stoichiometry N [10]: 1 | Kd [11]: < 1000 nM | stoichiometry N (AHNAK5 per A10A2 dimer) [11]: 1 | Kd [12]: 28 nM | dH [12]: -10 kcal/mol | stoichiometry N (AHNAK5 per A10A2 dimer) [12]: 1.02 | Kd [13]: 35 nM
Molecule: Ac-GKVTFPKMKIPKFTFSGREL-NH2 [AHNAK5 peptide (AHNAK residues Gly5654-Leu5673)]
